The results in this text go back to ChEMBL document CHEMBL1123129, “Hypolipidemic activity of indan-1,3-dione derivatives in rodents” (J Med Chem, 1985).

The target of data set [1] is Acetyl-coenzyme A synthetase, cytoplasmic (Mus musculus) (UniProt Q9QXG4). Description: In Vivo effect for the hypolipidemic activity on Acetyl-coenzyme A synthetase in CF1 mice after 16 days of oral administration at a dose of 20 mg/kg. Further details: dose 20 mg/kg. It counts as functional, organism-based. Put shortly: (§1)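 CF1 male mice are dosed orally at 10–60 mg/kg per day for 16 days, with 1% CMC as the control vehicle. Liver is homogenized at 10% in 0.25 M sucrose + 0.001 M EDTA, pH 7.2. Enzymes are assayed by literature methods, with Lowry protein. Activity is given as % of control (X ± SD, N = 6), with p from Student's t test.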

The subject of data set [2] is Mus musculus. Description: Compound was evaluated for the hypolipidemic activity in CF1 male mice at a dose of 10 mg/kg orally for Serum cholesterol at 9th day. Type of data set: functional. As to conditions: route oral. The procedure, abridged:
(§2)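 CF1 male mice received the agent orally in 1% CMC at 10–60 mg/kg per day. Tail-vein blood was taken on days 9 and 16. Serum cholesterol was measured by modified Liebermann–Burchard on duplicate 25-µL samples, and serum triglyceride on day 16 in duplicate 50-µL samples. Values are % of vehicle control, mean ± SD, N = 6; Student's t test.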

For data set [3], the system named is Rattus norvegicus. Put plainly: Compound was evaluated for the hypolipidemic activity at 20 mg/kg per day orally for 14 days on cholesterol content in rat VLDL. It counts as functional. As to conditions: route oral. The procedure, abridged: (§3)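 Male Sprague–Dawley rats (~300 g) were dosed orally each day. Blood was drawn from the abdominal vein. Lipoprotein fractions (chylomicron, VLDL, LDL, HDL) were separated by the Hatch–Lees and Havel methods. Each fraction was assayed for cholesterol, triglyceride (enzymatic kit), neutral lipids, phospholipids and Lowry protein. Values are % of 1% CMC vehicle control, N = 6.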

For data set [4], the system named is Rattus norvegicus. Description: Compound was evaluated for the hypolipidemic activity at 20 mg/kg per day orally for 14 days on triglycerides content in rat LDL. Conditions: route oral. Type of data set: functional. Put shortly:
as §3

In data set [5] the test system is Mus musculus. Description: In Vivo effect for the hypolipidemic activity on Acetyl-CoA carboxylase in CF1 mice after 16 days administered orally at a dose of 60 mg/kg. Type of data set: functional. Conditions: route oral. Put shortly: as §1
Data set [6] concerns Mus musculus. Put plainly: In Vivo effect for the hypolipidemic activity on Acetyl-CoA carboxylase in CF1 mice after 16 days administered orally at a dose of 40 mg/kg. Conditions: route oral. It counts as functional. The procedure, abridged:
as §1

The test system of data set [7] is Rattus norvegicus. Put plainly: Compound was evaluated for the hypolipidemic activity in Sprague-Dawley rats at a dose of 20 mg/kg orally for Serum cholesterol at 9th day. Type of data set: functional. Conditions: route oral. The procedure, abridged:
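Sprague–Dawley male rats (~350 g) received 20 mg/kg per day orally, with 1% CMC as the vehicle control; N = 6. Tail-vein blood was taken between 8:00 and 9:30 a.m. on days 9 and 16 and spun for 3 min to obtain serum. Cholesterol was measured by a modified Liebermann–Burchard reaction and triglyceride by kit. Values are % control ± SD; significance by Student's t test.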

Data set [8] addresses Cholesterol 7-alpha-hydroxylase (Cytochrome P450 7A1) (Mus musculus, UniProt Q64505). Description: In vitro percent Cholesterol 7-alpha-hydroxylase activity in mouse CF1 liver microsomes at 200 uM. Also on record: species or system Microsome. Conditions: read-out: Control. The procedure, abridged:
(§4)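 Mouse liver enzymes assayed in vitro on 10% homogenates of CF1 male mouse liver, with test drug added at 50–200 μM. Each enzyme follows a published procedure. Protein is measured by Lowry. Activity is given as % of untreated control (X ± SD, N = 6).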
In general terms: Microsomes from liver hold many membrane-bound enzymes, among them those of drug oxidation.

Data set [9] is filed under the species Mus musculus. Description: In Vitro evaluation for the CF1 liver enzyme activity on Hepatic lipoprotein lipase at concentration 100 uM. Type of data set: functional. Put shortly: as §4
For data set [10], the species on record is Mus musculus. Description: In Vitro evaluation for the CF1 liver enzyme activity on Mitochondrial citrate exchange at concentration 50 uM. It counts as functional. The procedure, abridged:
as §4

Data set [11] relates to Mus musculus. Description: Compound was evaluated for the hypolipidemic activity in CF1 male mice at a dose of 40 mg/kg orally for Serum triglyceride at 16th day. Type of data set: functional. As to conditions: route oral. The procedure, abridged: as §2
Data set [12] has as its system Mus musculus. Description: Compound was evaluated for the hypolipidemic activity in CF1 male mice at a dose of 20 mg/kg orally for Serum triglyceride at 16th day. As to conditions: route oral. It counts as functional. Put shortly: as §2
The species named for data set [13] is Mus musculus. Put plainly: In Vitro evaluation for the CF1 liver enzyme activity on phosphatidate phosphohydrolase at concentration 100 uM. The procedure, abridged: as §4
In data set [14] the target is T1, ATP-citrate synthase (Mus musculus) (UniProt Q91V92).
T1 sequence (whole entry): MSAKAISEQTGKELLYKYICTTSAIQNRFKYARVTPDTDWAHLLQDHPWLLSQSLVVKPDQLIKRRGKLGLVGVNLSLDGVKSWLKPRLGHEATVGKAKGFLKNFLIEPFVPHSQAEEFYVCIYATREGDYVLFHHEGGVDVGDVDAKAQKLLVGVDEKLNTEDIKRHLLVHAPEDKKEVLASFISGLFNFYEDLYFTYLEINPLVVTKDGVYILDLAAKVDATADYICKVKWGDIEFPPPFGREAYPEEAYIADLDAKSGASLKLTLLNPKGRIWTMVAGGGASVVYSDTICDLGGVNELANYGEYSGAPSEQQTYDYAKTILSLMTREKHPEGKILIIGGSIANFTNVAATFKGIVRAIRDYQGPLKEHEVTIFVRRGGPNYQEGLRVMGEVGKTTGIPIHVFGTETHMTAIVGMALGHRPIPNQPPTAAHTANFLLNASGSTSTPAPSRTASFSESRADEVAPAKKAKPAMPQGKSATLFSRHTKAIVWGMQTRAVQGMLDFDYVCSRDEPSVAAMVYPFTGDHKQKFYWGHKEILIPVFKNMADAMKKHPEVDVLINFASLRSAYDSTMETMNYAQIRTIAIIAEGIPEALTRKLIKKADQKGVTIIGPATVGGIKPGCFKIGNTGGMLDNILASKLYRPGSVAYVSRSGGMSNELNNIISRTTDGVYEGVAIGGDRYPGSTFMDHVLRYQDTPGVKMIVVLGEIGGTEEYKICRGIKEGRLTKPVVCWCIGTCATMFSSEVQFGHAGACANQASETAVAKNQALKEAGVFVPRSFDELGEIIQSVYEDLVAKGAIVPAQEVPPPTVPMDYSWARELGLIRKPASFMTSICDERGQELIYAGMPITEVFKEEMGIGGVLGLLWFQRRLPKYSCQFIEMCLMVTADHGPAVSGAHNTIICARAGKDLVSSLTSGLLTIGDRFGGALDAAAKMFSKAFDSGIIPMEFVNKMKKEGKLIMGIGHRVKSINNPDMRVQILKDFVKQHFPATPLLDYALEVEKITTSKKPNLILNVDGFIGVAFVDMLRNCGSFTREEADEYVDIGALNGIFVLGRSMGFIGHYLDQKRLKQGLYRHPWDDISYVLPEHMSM
Put plainly: In Vivo effect for the hypolipidemic activity on ATP-Citrate Lyase in CF1 mice after 16 days of oral administration at a dose of 10 mg/kg. Type of data set: organism-based. Further details: dose 10 mg/kg. The procedure, abridged:
as §1

The test system of data set [15] is Mus musculus. Description: Compound was evaluated for the hypolipidemic activity in CF1 male mice at a dose of 20 mg/kg orally for Serum cholesterol at 16th day. It counts as functional. Conditions: route oral. Put shortly:
as §2

Data set [16] concerns Mus musculus. Description: Compound was evaluated for the hypolipidemic activity in CF1 male mice at a dose of 20 mg/kg orally for Serum cholesterol at 9th day. It counts as functional. As to conditions: route oral. Put shortly:
as §2

For data set [17], the system named is Rattus norvegicus. Put plainly: Compound was evaluated for the hypolipidemic activity at 20 mg/kg per day orally for 14 days on neutral lipid content in rat liver. As to conditions: route oral. Type of data set: functional. Put shortly: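 Male Sprague–Dawley rats were dosed orally for 14 days. Liver, small intestine and a 24-h fecal collection were lipid-extracted. Extracts were assayed for cholesterol (modified Liebermann–Burchard), triglyceride (enzymatic kit), neutral lipids, phospholipids and protein. Values are % of 1% CMC vehicle control, mean ± SD, N = 6.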

Chain of Acetyl-coenzyme A synthetase, cytoplasmic (Mus musculus) (Q9QXG4 whole entry): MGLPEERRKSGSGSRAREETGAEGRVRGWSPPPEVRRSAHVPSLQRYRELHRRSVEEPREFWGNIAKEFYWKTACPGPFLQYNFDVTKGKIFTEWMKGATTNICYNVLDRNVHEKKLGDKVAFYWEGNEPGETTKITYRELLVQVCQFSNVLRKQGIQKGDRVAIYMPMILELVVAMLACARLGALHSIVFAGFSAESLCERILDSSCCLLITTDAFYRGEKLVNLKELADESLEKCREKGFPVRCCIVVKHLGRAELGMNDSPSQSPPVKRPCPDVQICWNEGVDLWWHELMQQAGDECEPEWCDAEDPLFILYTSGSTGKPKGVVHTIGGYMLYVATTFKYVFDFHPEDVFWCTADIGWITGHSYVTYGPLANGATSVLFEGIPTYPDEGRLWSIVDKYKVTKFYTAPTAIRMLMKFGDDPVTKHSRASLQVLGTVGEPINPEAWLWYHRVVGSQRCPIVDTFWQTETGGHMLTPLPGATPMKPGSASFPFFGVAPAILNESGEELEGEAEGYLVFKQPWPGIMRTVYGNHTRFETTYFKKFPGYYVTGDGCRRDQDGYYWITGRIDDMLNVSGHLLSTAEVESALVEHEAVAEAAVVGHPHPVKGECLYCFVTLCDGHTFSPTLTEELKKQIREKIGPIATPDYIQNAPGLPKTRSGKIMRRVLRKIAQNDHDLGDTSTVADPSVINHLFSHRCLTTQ
Chain of Cholesterol 7-alpha-hydroxylase (Cytochrome P450 7A1) (Q64505 whole entry): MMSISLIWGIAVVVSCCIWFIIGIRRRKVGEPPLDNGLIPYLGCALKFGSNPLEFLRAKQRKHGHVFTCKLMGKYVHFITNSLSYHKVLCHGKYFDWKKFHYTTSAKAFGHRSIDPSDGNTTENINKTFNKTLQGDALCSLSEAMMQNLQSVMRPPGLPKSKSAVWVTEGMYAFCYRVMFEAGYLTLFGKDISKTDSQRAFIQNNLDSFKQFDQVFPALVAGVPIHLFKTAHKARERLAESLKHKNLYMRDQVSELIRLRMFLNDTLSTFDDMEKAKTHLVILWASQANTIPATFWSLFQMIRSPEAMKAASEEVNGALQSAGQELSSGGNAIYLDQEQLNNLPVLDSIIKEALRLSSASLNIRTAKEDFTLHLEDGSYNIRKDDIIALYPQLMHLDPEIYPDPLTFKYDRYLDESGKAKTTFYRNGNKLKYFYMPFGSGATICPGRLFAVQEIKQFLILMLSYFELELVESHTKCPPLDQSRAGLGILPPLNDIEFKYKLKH

Regarding `COc1ccc(C2C(=O)c3ccccc3C2=O)cc1` [ANISINDIONE], the Control in data set [1] was found to be 72%; with Mus musculus [2], 82%; with Rattus norvegicus [3] it was 88%; in the data set with Rattus norvegicus [4] it was 40%; in the data set with Mus musculus [5] it was 97%; with Mus musculus [6], 98%. Also, the Control in the data set on Rattus norvegicus [7] was determined as 74%; in the data set filed under Mus musculus [9], 94%; in the data set filed under Mus musculus [10] it was 36%; with Mus musculus [11], 73%; with Mus musculus [12], 48%; in the data set filed under Mus musculus [13], 29%. The Control in data set [14] came to 70%; in the data set with Mus musculus [15], 62%; in the data set on Mus musculus [16] it was 67%; with Rattus norvegicus [17] it was 84%. For the same compound, the activity at 200 µM in data set [8] came to 113%.
